Laboratory results published in ChEMBL document CHEMBL1157665, “Novel 4-thiazolidinone derivatives as potential antifungal and antibacterial drugs” (2010).

Legend:
[1] = test system: Pseudomonas aeruginosa; test: Antibacterial activity against Pseudomonas aeruginosa ATCC 27853 after 72 hrs by serial sub-cultivation method; assay type: functional; settings: ATCC 27853, 72 h
Summary of the method: (§1)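 MBC was found by serial sub-cultivation of 2 µl from the MIC wells into plates holding 100 µl broth per well, then incubation for 72 h. MBC is the lowest concentration with no visible growth, i.e. 99.5% killing of the original inoculum. Bacterial inoculum was 1.0 × 10^4 cfu per well in LB broth. Duplicate, repeated three times.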

[2] = test system: Salmonella typhimurium; test: Antibacterial activity against Salmonella Typhimurium ATCC 13311 after 72 hrs by serial sub-cultivation method; assay type: functional, Salmonella enterica subsp. enterica serovar Typhimurium; settings: Salmonella enterica, ATCC 13311, 72 h; summary of the method: as §1
[3] = test system: Micrococcus flavus; test: Antibacterial activity against Micrococcus flavus ATCC 10240 after 72 hrs by serial sub-cultivation method; assay type: functional; settings: ATCC 10240, 72 h; summary of the method: as §1
[4] = test system: Bacillus cereus; test: Antibacterial activity against Bacillus cereus clinical isolate after 72 hrs by serial sub-cultivation method; assay type: functional; summary of the method: as §1
[5] = test system: Micrococcus flavus; test: Antibacterial activity against Micrococcus flavus ATCC 10240 after 24 hrs; assay type: functional; settings: ATCC 10240, 24 h
Summary of the method: (§2)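 Broth microdilution MIC in 96-well plates. Compounds in LB broth with bacterial inoculum of 1.0 × 10^4 cfu per well, from suspensions adjusted with sterile saline to 1.0 × 10⁵ CFU/ml. Incubated 24 h at […] as printed. MIC taken as the lowest concentration with no visible growth under the binocular microscope. OD at 655 nm also read against blank. Streptomycin and ampicillin as positive controls. Duplicate, repeated three times.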

[6] = test system: Bacillus cereus; test: Antibacterial activity against Bacillus cereus clinical isolate after 24 hrs; assay type: functional; summary of the method: as §2
[7] = test system: Escherichia coli; test: Antibacterial activity against Escherichia coli ATCC 35210 after 72 hrs by serial sub-cultivation method; assay type: functional; settings: ATCC 35210, 72 h; summary of the method: as §1
[8] = test system: Salmonella typhimurium; test: Antibacterial activity against Salmonella Typhimurium ATCC 13311 after 24 hrs; assay type: functional, Salmonella enterica subsp. enterica serovar Typhimurium; settings: Salmonella enterica, ATCC 13311, 24 h; summary of the method: as §2
[9] = test system: Listeria monocytogenes; test: Antibacterial activity against Listeria monocytogenes NCTC 7973 after 72 hrs by serial sub-cultivation method; assay type: functional; settings: NCTC 7973, 72 h; summary of the method: as §1
[10] = test system: Escherichia coli; test: Antibacterial activity against Escherichia coli ATCC 35210 after 24 hrs; assay type: functional; settings: ATCC 35210, 24 h; summary of the method: as §2
[11] = test system: Pseudomonas aeruginosa; test: Antibacterial activity against Pseudomonas aeruginosa ATCC 27853 after 24 hrs; assay type: functional; settings: ATCC 27853, 24 h; summary of the method: as §2
[12] = test system: Proteus mirabilis; test: Antibacterial activity against Proteus mirabilis after 72 hrs by serial sub-cultivation method; assay type: functional; summary of the method: as §1
[13] = test system: Proteus mirabilis; test: Antibacterial activity against Proteus mirabilis after 24 hrs; assay type: functional; summary of the method: as §2
[14] = test system: Staphylococcus aureus; test: Antibacterial activity against Staphylococcus aureus ATCC 6538 after 24 hrs; assay type: functional; settings: ATCC 6538, 24 h; summary of the method: as §2
[15] = test system: Staphylococcus aureus; test: Antibacterial activity against Staphylococcus aureus ATCC 6538 after 72 hrs by serial sub-cultivation method; assay type: functional; settings: ATCC 6538, 72 h; summary of the method: as §1
[16] = test system: Listeria monocytogenes; test: Antibacterial activity against Listeria monocytogenes NCTC 7973 after 24 hrs; assay type: functional; settings: NCTC 7973, 24 h; summary of the method: as §2
[17] = test system: Talaromyces funiculosus; test: Antifungal activity against Penicillium funiculosum ATCC 36839 after 72 hrs by serial dilution method; assay type: functional; settings: ATCC 36839, 72 h
Summary of the method: (§3)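 Fungi were kept on malt agar at 4 °C and sub-cultured monthly. Spores were washed off the agar with sterile 0.85% saline containing 0.1% Tween 80 (v/v). Modified microdilution in 96-well plates. MIC is the lowest concentration with no visible growth under the binocular microscope. Inoculum checked on malt agar for contamination and validity.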

[18] = test system: Aspergillus niger; test: Antifungal activity against Aspergillus niger ATCC 6275 after 72 hrs by serial dilution method; assay type: functional; settings: ATCC 6275, 72 h; summary of the method: as §3
[19] = test system: Talaromyces funiculosus; test: Antifungal activity against Penicillium funiculosum ATCC 36839 after 72 hrs by serial sub-cultivation method; assay type: functional; settings: ATCC 36839, 72 h
Summary of the method: (§4)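 MFC was found by serial sub-cultivation of 2 µl into plates holding 100 µl broth per well, then incubation 72 h at 28 °C. MFC is the lowest concentration with no visible growth, taken as 99.5% killing of the original inoculum. Spore inocula came from malt agar cultures washed with 0.85% saline and 0.1% Tween 80.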

[20] = test system: Aspergillus flavus; test: Antifungal activity against Aspergillus flavus ATCC 9643 after 72 hrs by serial sub-cultivation method; assay type: functional; settings: ATCC 9643, 72 h; summary of the method: as §4
[21] = test system: Trichoderma viride; test: Antifungal activity against Trichoderma viride IAM 5061 after 72 hrs by serial dilution method; assay type: functional; settings: IAM 5061, 72 h; summary of the method: as §3
[22] = test system: Trichoderma viride; test: Antifungal activity against Trichoderma viride IAM 5061 after 72 hrs by serial sub-cultivation method; assay type: functional; settings: IAM 5061, 72 h; summary of the method: as §4
[23] = test system: Aspergillus versicolor; test: Antifungal activity against Aspergillus versicolor ATCC 11730 after 72 hrs by serial sub-cultivation method; assay type: functional; settings: ATCC 11730, 72 h; summary of the method: as §4
[24] = test system: Fulvia fulva; test: Antifungal activity against Fulvia fulva TK 5318 after 72 hrs by serial dilution method; assay type: functional; settings: TK 5318, 72 h; summary of the method: as §3
[25] = test system: Fulvia fulva; test: Antifungal activity against Fulvia fulva TK 5318 after 72 hrs by serial sub-cultivation method; assay type: functional; settings: TK 5318, 72 h; summary of the method: as §4
[26] = test system: Aspergillus fumigatus; test: Antifungal activity against Aspergillus fumigatus plant isolate after 72 hrs by serial dilution method
[27] = test system: Aspergillus niger; test: Antifungal activity against Aspergillus niger ATCC 6275 after 72 hrs by serial sub-cultivation method; assay type: functional; settings: ATCC 6275, 72 h; summary of the method: as §4
[28] = test system: Penicillium ochrochloron; test: Antifungal activity against Penicillium ochrochloron ATCC 9112 after 72 hrs by serial dilution method; assay type: functional; settings: ATCC 9112, 72 h; summary of the method: as §3
[29] = test system: Penicillium ochrochloron; test: Antifungal activity against Penicillium ochrochloron ATCC 9112 after 72 hrs by serial sub-cultivation method; assay type: functional; settings: ATCC 9112, 72 h; summary of the method: as §4
[30] = test system: Aspergillus fumigatus; test: Antifungal activity against Aspergillus fumigatus plant isolate after 72 hrs by serial sub-cultivation method
[31] = test system: Aspergillus versicolor; test: Antifungal activity against Aspergillus versicolor ATCC 11730 after 72 hrs by serial dilution method; assay type: functional; settings: ATCC 11730, 72 h; summary of the method: as §3
[32] = test system: Aspergillus flavus; test: Antifungal activity against Aspergillus flavus ATCC 9643 after 72 hrs by serial dilution method; assay type: functional; settings: ATCC 9643, 72 h; summary of the method: as §3

CC1(C)S[C@@H]2[C@H](NC(=O)[C@H](N)c3ccccc3)C(=O)N2[C@H]1C(=O)O [AMPICILLIN]
744 µM: MBC [9] | MIC [11]
372 µM: MBC [3] | MBC [4] | MIC [10] | MIC [13] | MBC [15] | MIC [16]
248 µM: MIC [5] | MIC [6] | MIC [8] | MIC [14]
1240 µM: MBC [1]
492 µM: MBC [2] | MBC [7] | MBC [12]

c1ccc(-c2ccc(C(c3ccccc3)n3ccnc3)cc2)cc1 (stereo not drawn) [BIFONAZOLE]
640 µM: MIC [17] | MFC [20] | MIC [21] | MFC [23] | MFC [25] | MFC [27] | MFC [29] | MFC [30]
480 µM: MIC [18] | MIC [26] | MIC [28] | MIC [32]
800 µM: MFC [19] | MFC [22]
320 µM: MIC [24] | MIC [31]

CC(=O)N1CCN(c2ccc(OCC3COC(Cn4ccnc4)(c4ccc(Cl)cc4Cl)O3)cc2)CC1 (stereo not drawn) [KETOCONAZOLE]
5700 µM: MFC [22]
380 µM: MIC [17] | MIC [18] | MIC [24] | MIC [26] | MIC [31]
2850 µM: MIC [32]
3800 µM: MFC [20] | MIC [28] | MFC [29]
4750 µM: MIC [21]
950 µM: MFC [19] | MFC [23] | MFC [25] | MFC [27] | MFC [30]
